System: MS2 coat protein
Test: apparent Kd, MS2 coat protein; higher = weaker binding; RNA-MaP array; FMN 200 µM where present
How it was run: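 Stalled E. coli RNA polymerase transcribed the designs on Illumina sequencing-chip clusters. SNAP-549-labelled MS2 coat protein was titrated from 0.7 or 1.5 nM, doubling to 3 µM, without and then with constant ligand, in 100 mM Tris-HCl pH 7.5, 80 mM KCl, 4 mM MgCl2, BSA, DTT, yeast tRNA and Tween-20. Per-cluster binding curves were fitted to green signal normalised to red-channel RNA signal and control-cluster median Fmax. The apparent Kd is the median of the filtered fits.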

[1] = designed as: OFF switch for flavin mononucleotide, no ligand
[2] = ligand present: flavin mononucleotide, designed as: OFF switch for flavin mononucleotide
[3] = designed as: ON switch for flavin mononucleotide, no ligand
[4] = ligand present: flavin mononucleotide, designed as: ON switch for flavin mononucleotide

With “CGCAUGUAAGGAUAUUAGUAGUAGUCAGAAUAGACUAUUACUGAGAAGGUACAUGAGGAUCACCCAUGUAAGCG” the “apparent Kd” value [1] was 62.9 nM and the “apparent Kd” value [2] was 419 nM.
“AAUGGCCAAGGAUAUGAGACCUAAAACAUGAGGAUCACCCAUGUGGACUCAGCCGCGUGGUCAGAAGGUGGAACCA” was tested, and the “apparent Kd” value [1] was 13.8 nM and the “apparent Kd” value [2] was 14.8 nM.
For “AAGCACGAAGAUUAUUAUGAAUAAACAUGAGGAUCACCCAUGUAGGAUAUCGACUCGAAUAGAGUCGAGAAGGACAUAACGUGC”, the “apparent Kd” value [1] was 6.85 nM and the “apparent Kd” value [2] was 20.7 nM.
With “UUAAUUCUGAUUCUUGAAAUACAUGAGGAUCACCCAUGUUCACAGGAUAUUGAUUAUGUUAGUAACAAGAAGGGUGUAACAUAU” the “apparent Kd” value [1] was 30.6 nM and the “apparent Kd” value [2] was 85.6 nM.
For “UGGUACUAGGGAGGAUAUGGGAAGAUACAUGAGGAUCACCCAUGUUUAAGAAUGCCGAGAGGCAACUAGAAGGCACUAGUACCU”, the “apparent Kd” value [3] was 1100 nM and the “apparent Kd” value [4] was 156 nM.
“AUCAGCUCGUGAGGAUAUACGUCACUGCGUCAGCAGUGUGGUAAGAUCACAUGAGGAUCACCCAUGUAGAAGGCACGAGCUGAU” was tested, and the “apparent Kd” value [1] was 66.2 nM and the “apparent Kd” value [2] was 837 nM.
For “GGCUUGCAGCUAGGAUAUGGGCGAUCACAUGAGGAUCACCCAUGUCAACAUCAAAACAAGAUUAACCAGAAGGAGCCGCGGGUU”, the “apparent Kd” value [3] was 50.6 nM and the “apparent Kd” value [4] was 153 nM.
With “UUCAUGUGAGGAUAUAGUACUCUUUCUAUUAUUUUUGAGUAUUAGAAGGCACAUGAGGAUCACCCAUGUAGUAC” the “apparent Kd” value [1] was 89.7 nM and the “apparent Kd” value [2] was 18.8 nM.
In the case of “CAGCGAUAGCUGAACAAUCUAUCUGAGGAUAUUCAUAAAACAUGAGGAUCACCCAUGUAAAAUUGGGAGAAGGCAGAUAGAUUG”, the “apparent Kd” value [3] is reported as 12.6 nM and the “apparent Kd” value [4] is reported as 4.69 nM.
In the case of “AUACAUGAGGAUCACCCAUGUUACAUGGGCUAGUUUUAACGUAGAAGGAUGUUAUUAUUAUUAGCAUAGGAUAUACAAUUUGAA”, the “apparent Kd” value [1] is reported as 274 nM and the “apparent Kd” value [2] is reported as 248 nM.
In the case of “CACUCGUGUCUAGGAUAUGAGUGACAAGCACGAGAUUUUCUCGACGCUAGCUCAGAAGGAGACAUGAGGAUCACCCAUGUAAGG”, the “apparent Kd” value [1] is reported as 85.3 nM and the “apparent Kd” value [2] is reported as 16.6 nM.
For “GUCAGCUCGUGAGGAUAUACAACACUGCUUCGGCAAUGUAUUAAGAUCACAUGAGGAUCACCCAUGUAGAAGGCACGAGCUGAU”, the “apparent Kd” value [1] was 9.99 nM and the “apparent Kd” value [2] was 164 nM.
For “ACCUUACAUGAGGAUCACCCAUGUCAGGAUAUCUCGGGCGGCUGGAGACCAGCCGCCCAGAGAAGGGACGAGGA”, the “apparent Kd” value [1] was 14.4 nM and the “apparent Kd” value [2] was 15.6 nM.
“GUUUAGUGAGGAUAUGUGGCUUCGAUCGUGAGAUCGAGGCUACAGAAGGCACAUGAGGAUCACCCAUGUUCCUU” was tested, and the “apparent Kd” value [1] was 14.4 nM and the “apparent Kd” value [2] was 51.6 nM.
With “AUGUGGUGCGUAGGAUAUCAUUGAGGGUAACCCUGAGAAGGACGUGAGGACAUGAGGAUCACCCAUGUGGAUCACCCAUGUCAU” the “apparent Kd” value [1] was 150 nM and the “apparent Kd” value [2] was 301 nM.
With “GUAGCUAUCGGAGGAUAUUUAUACCGUAAACGGACAUGAGGAUCACCCAUGUGGCGAAAGCCUUGGGAGAAGGCCGAUAGCUAC” the “apparent Kd” value [3] was 32.6 nM and the “apparent Kd” value [4] was 4.68 nM.
For “AACGCAGAAAUCGCAAUACAUGAGGAUCACCCAUGUAGAUCACAGGAUAUGGUCUAGUCAGUGGUCCAGAAGGGUGAUCAGAAC”, the “apparent Kd” value [3] was 66.4 nM and the “apparent Kd” value [4] was 38.6 nM.
With “CGAUGGCAUGUAGGAUAUCGAGCUCAAAGAGCUCGAGAAGGACAUGAGGAUCACCCAUGUCCUCACAGACAGUGAGGGCUAUCG” the “apparent Kd” value [1] was 22.3 nM and the “apparent Kd” value [2] was 54.7 nM.
For “ACGCUUUGGGAGAAGGUACGUGAAGUAUUAUCCACAUGAGGAUCACCCAUGUAAGGAUAUCCCGGCGUGAAAUAGGCUACAGCA”, the “apparent Kd” value [1] was 4.77 nM and the “apparent Kd” value [2] was 11.3 nM.
In the case of “GGUACUCAAAGAGUACCAAUACGAACAUGAGGAUCACCCAUGUAGGAUAUGCUACUCAAAGAGUAGCAGAAGGACAUGUGCCCU”, the “apparent Kd” value [1] is reported as 60.5 nM and the “apparent Kd” value [2] is reported as 608 nM.

Reference: the EternaBench riboswitch data
